Reference: ChEMBL document CHEMBL4340542, “Design, synthesis and biological evaluation of 4-aniline-thieno[2,3-d]pyrimidine derivatives as MNK1 inhibitors against renal cell carcinoma and nasopharyngeal carcinoma” (Bioorg Med Chem, 2019)
Active and inactive are the calls of the source. The rule behind the calls is not given here.

What was measured:
[1] = target: MAP kinase-interacting serine/threonine-protein kinase 1 (Homo sapiens, UniProt Q9BUB5); experiment: Inhibition of human MNK1 using CREBtide substrate by gamma-[32P]-ATP competitive inhibition assay
In short: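 Run as the Eurofins KinaseProfiler radiometric assay, competitive with γ-[32P]-ATP. IC50 taken as the mean of independent experiments; the footnote gives two.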

786-0 = experiment: Cytotoxicity against human 786-O cells assessed as decrease in cell viability incubated for 24 hrs by MTT assay; format: functional, cell-based
In short: (§1)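 IC50 from an 8–10 point concentration gradient by MTT assay. Panel covers renal cell carcinoma and nasopharyngeal carcinoma lines. Values are mean ± SD, n = 3.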

Homo sapiens = organism: Homo sapiens; experiment: Cytotoxicity against human HNE1 cells assessed as decrease in cell viability incubated for 24 hrs by MTT assay; format: functional, cell-based; in short: as §1
CAKI-1 = experiment: Cytotoxicity against human Caki1 cells assessed as decrease in cell viability incubated for 24 hrs by MTT assay; format: functional, cell-based; in short: as §1
SUNE1 = experiment: Cytotoxicity against human SUNE1 cells assessed as decrease in cell viability incubated for 24 hrs by MTT assay; format: functional, cell-based; in short: as §1
CNE = experiment: Cytotoxicity against human CNE1 cells assessed as decrease in cell viability incubated for 24 hrs by MTT assay; format: functional, cell-based; in short: as §1
CNE-2 = experiment: Cytotoxicity against human CNE2 cells assessed as decrease in cell viability incubated for 24 hrs by MTT assay; format: functional, cell-based; in short: as §1
A498 = experiment: Cytotoxicity against human A498 cells assessed as decrease in cell viability incubated for 24 hrs by MTT assay; format: functional, cell-based; in short: as §1

Chain of MAP kinase-interacting serine/threonine-protein kinase 1 (Q9BUB5 whole entry): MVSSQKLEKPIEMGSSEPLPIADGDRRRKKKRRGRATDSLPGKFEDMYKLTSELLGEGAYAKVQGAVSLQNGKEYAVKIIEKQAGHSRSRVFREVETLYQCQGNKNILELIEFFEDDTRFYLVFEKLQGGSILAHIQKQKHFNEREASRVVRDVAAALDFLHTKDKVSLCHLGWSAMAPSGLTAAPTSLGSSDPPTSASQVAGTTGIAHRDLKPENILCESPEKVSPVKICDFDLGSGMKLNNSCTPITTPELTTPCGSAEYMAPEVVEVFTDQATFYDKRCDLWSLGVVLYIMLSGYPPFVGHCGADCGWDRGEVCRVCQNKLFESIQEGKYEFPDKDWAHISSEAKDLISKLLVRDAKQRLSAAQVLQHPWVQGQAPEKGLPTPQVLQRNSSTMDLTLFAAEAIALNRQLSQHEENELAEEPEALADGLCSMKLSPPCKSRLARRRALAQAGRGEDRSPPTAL

| Compound | IC50 [1] [nM] | other results |
| --- | --- | --- |
| Cc1cccc(Nc2ncnc3sc4c(c23)CCN(Cc2ccccc2)C4)c1 | 2110 |  |
| O=[N+]([O-])c1ccccc1S(=O)(=O)N1CCc2c(sc3ncnc(Nc4cccc(F)c4)c23)C1 | 1990 |  |
| Cc1cccc(Nc2ncnc3sc4c(c23)CCN(S(=O)(=O)c2cccs2)C4)c1 | 2130 |  |
| Clc1cccc(Nc2ncnc3sc4c(c23)CCCC4)c1 | 2430 |  |
| CC(C)(C)OC(=O)N1CCc2c(sc3ncnc(Nc4ccc(F)cc4F)c23)C1 | 1620 |  |
| COc1cccc(Nc2ncnc3sc4c(c23)CCN(S(=O)(=O)c2ccccc2[N+](=O)[O-])C4)c1 | 2020 |  |
| Cc1ccc(Nc2ncnc3sc4c(c23)CCN(S(=O)(=O)c2ccc(F)cc2F)C4)c(Br)c1 | 1680 |  |
| O=S(=O)(c1ccc(F)cc1F)N1CCc2c(sc3ncnc(Nc4cccc(F)c4)c23)C1 | 2020 |  |
| Cc1cccc(Nc2ncnc3sc4c(c23)CCN(S(=O)(=O)c2ccc(F)cc2F)C4)c1 | 2400 |  |
| Cc1ccc(Nc2ncnc3sc4c(c23)CCN(Cc2ccccc2)C4)c(Br)c1 | 1570 |  |
| COc1cccc(Nc2ncnc3sc4c(c23)CCN(C)C4)c1 | 2290 |  |
| Cc1cccc(Nc2ncnc3sc4c(c23)CCCC4)c1 | 1790 |  |
| CC(C)(C)OC(=O)N1CCc2c(sc3ncnc(Nc4ccc(Cl)cc4)c23)C1 | 2240 |  |
| CC(C)(C)OC(=O)N1CCc2c(sc3ncnc(Nc4ccc(Br)cc4)c23)C1 | 1810 |  |
| Cc1cccc(Nc2ncnc3sc4c(c23)CCN(C(=O)OC(C)(C)C)C4)c1 | 2500 |  |
| CN1CCc2c(sc3ncnc(Nc4ccc(Cl)cc4)c23)C1 | 1820 |  |
| COc1cccc(Nc2ncnc3sc4c(c23)CCCC4)c1 | 1700 |  |
| Fc1cccc(Nc2ncnc3sc4c(c23)CCN(Cc2ccccc2)C4)c1 | 2080 |  |
| CC(C)(C)OC(=O)N1CCc2c(sc3ncnc(Nc4cccc(Cl)c4)c23)C1 | 2170 |  |
| COc1cccc(Nc2ncnc3sc4c(c23)CCN(S(=O)(=O)c2ccc(F)cc2F)C4)c1 | 1880 |  |
| CC(C)(C)OC(=O)N1CCc2c(sc3ncnc(Nc4ccc(F)cc4Br)c23)C1 | 1720 |  |
| CN1CCc2c(sc3ncnc(Nc4cccc(F)c4)c23)C1 | 2040 |  |
| O=[N+]([O-])c1ccccc1S(=O)(=O)N1CCc2c(sc3ncnc(Nc4cccc(Cl)c4)c23)C1 | 1640 |  |
| Brc1ccc(Nc2ncnc3sc4c(c23)CCN(Cc2ccccc2)C4)cc1 | 1690 |  |

| Compound | IC50 [1] [nM] | other results |
| --- | --- | --- |
| CN1CCc2c(sc3ncnc(Nc4cccc(Cl)c4)c23)C1 | 1870 |  |
| Cc1cccc(Nc2ncnc3sc4c(c23)CCN(C)C4)c1 | 2220 |  |
| COc1ccc(S(=O)(=O)N2CCc3c(sc4ncnc(Nc5ccc(C)cc5Br)c34)C2)cc1 | 1890 |  |
| Cc1ccc(Nc2ncnc3sc4c(c23)CCN(C(=O)OC(C)(C)C)C4)c(Br)c1 | 1700 |  |
| O=S(=O)(c1ccc(F)cc1F)N1CCc2c(sc3ncnc(Nc4cccc(Cl)c4)c23)C1 | 1740 |  |
| O=S(=O)(c1ccc(F)cc1F)N1CCc2c(sc3ncnc(Nc4ccc(Br)cc4)c23)C1 | 1730 |  |
| Cc1cccc(Nc2ncnc3sc4c(c23)CCN(S(=O)(=O)c2ccccc2[N+](=O)[O-])C4)c1 | 2060 |  |
| CC(C)(C)OC(=O)N1CCc2c(sc3ncnc(Nc4cccc(F)c4)c23)C1 | 2190 |  |
| CN1CCc2c(sc3ncnc(Nc4ccc(Cl)cc4F)c23)C1 | 1850 |  |
| CN1CCc2c(sc3ncnc(Nc4ccc(Br)cc4)c23)C1 | 1690 |  |
| O=S(=O)(c1cccs1)N1CCc2c(sc3ncnc(Nc4ccc(Cl)cc4)c23)C1 | 1630 |  |
| CC(C)(C)OC(=O)N1CCc2c(sc3ncnc(Nc4ccc(Cl)cc4F)c23)C1 | 2160 |  |
| Cc1ccc(Nc2ncnc3sc4c(c23)CCN(S(=O)(=O)c2cccs2)C4)c(Br)c1 | 1560 |  |
| COc1cccc(Nc2ncnc3sc4c(c23)CCN(S(=O)(=O)c2cccs2)C4)c1 | 2350 |  |
| COc1ccc(S(=O)(=O)N2CCc3c(sc4ncnc(Nc5cccc(OC)c5)c34)C2)cc1 | 2140 |  |
| O=[N+]([O-])c1ccccc1S(=O)(=O)N1CCc2c(sc3ncnc(Nc4ccc(Cl)cc4)c23)C1 | 1650 |  |
| Clc1cccc(Nc2ncnc3sc4c(c23)CCN(Cc2ccccc2)C4)c1 | 2290 |  |
| Fc1cccc(Nc2ncnc3sc4c(c23)CCCC4)c1 | 2180 |  |
| Cc1ccc(Nc2ncnc3sc4c(c23)CCN(S(=O)(=O)c2ccccc2[N+](=O)[O-])C4)c(Br)c1 | 1650 |  |
| Clc1ccc(Nc2ncnc3sc4c(c23)CCCC4)cc1 | 1620 |  |
| COc1cccc(Nc2ncnc3sc4c(c23)CCN(Cc2ccccc2)C4)c1 | 1920 |  |
| COc1cccc(Nc2ncnc3sc4c(c23)CCN(C(=O)OC(C)(C)C)C4)c1 | 1950 |  |
| Cc1ccc(Nc2ncnc3sc4c(c23)CCN(C)C4)c(Br)c1 | 1650 |  |

The next lines start with results.

| IC50 [1] [nM] | Compound | other results |
| --- | --- | --- |
| 1160 | O=[N+]([O-])c1ccccc1S(=O)(=O)N1CCc2c(sc3ncnc(Nc4ccc(F)cc4Br)c23)C1 |  |
| 1100 | COc1cc(F)ccc1Nc1ncnc2sc3c(c12)CCN(S(=O)(=O)c1ccccc1[N+](=O)[O-])C3 |  |
| 1400 | COc1ccc(S(=O)(=O)N2CCc3c(sc4ncnc(Nc5cccc(Cl)c5)c34)C2)cc1 |  |
| 1500 | O=S(=O)(c1ccc(F)cc1F)N1CCc2c(sc3ncnc(Nc4ccc(Cl)cc4)c23)C1 |  |
| 1390 | COc1ccc(S(=O)(=O)N2CCc3c(sc4ncnc(Nc5cccc(F)c5)c34)C2)cc1 |  |
| 1390 | O=S(=O)(c1cccs1)N1CCc2c(sc3ncnc(Nc4ccc(Br)cc4)c23)C1 |  |
| 830 | COc1ccc(S(=O)(=O)N2CCc3c(sc4ncnc(Nc5ccc(F)cc5F)c34)C2)cc1 | Activity (786-0): Active; Activity (Homo sapiens): Active; Activity (CAKI-1): Active; Activity (SUNE1): Active; Activity (CNE): Active; Activity (CNE-2): Active; Activity (A498): Active |
| 970 | O=S(=O)(c1cccs1)N1CCc2c(sc3ncnc(Nc4ccc(F)cc4Br)c23)C1 |  |
| 1470 | CN1CCc2c(sc3ncnc(Nc4ccc(F)cc4Br)c23)C1 |  |
| 940 | COc1cc(F)ccc1Nc1ncnc2sc3c(c12)CCN(S(=O)(=O)c1cccs1)C3 |  |
| 1090 | CN1CCc2c(sc3ncnc(Nc4ccc(F)cc4F)c23)C1 |  |
| 1500 | O=S(=O)(c1cccs1)N1CCc2c(sc3ncnc(Nc4cccc(F)c4)c23)C1 |  |
| 1220 | COc1ccc(S(=O)(=O)N2CCc3c(sc4ncnc(Nc5ccc(Cl)cc5)c34)C2)cc1 |  |
| 1100 | O=S(=O)(c1ccc(F)cc1F)N1CCc2c(sc3ncnc(Nc4ccc(F)cc4F)c23)C1 |  |
| 1280 | O=S(=O)(c1ccc(F)cc1F)N1CCc2c(sc3ncnc(Nc4ccc(F)cc4Br)c23)C1 |  |
| 1080 | O=[N+]([O-])c1ccccc1S(=O)(=O)N1CCc2c(sc3ncnc(Nc4ccc(F)cc4F)c23)C1 |  |

| IC50 [1] [nM] | Compound | other results |
| --- | --- | --- |
| 1540 | O=S(=O)(c1ccc(F)cc1F)N1CCc2c(sc3ncnc(Nc4ccc(Cl)cc4F)c23)C1 |  |
| 1250 | O=[N+]([O-])c1ccccc1S(=O)(=O)N1CCc2c(sc3ncnc(Nc4ccc(Br)cc4)c23)C1 |  |
| 1000 | COc1cc(F)ccc1Nc1ncnc2sc3c(c12)CCN(Cc1ccccc1)C3 |  |
| 1510 | Brc1ccc(Nc2ncnc3sc4c(c23)CCCC4)cc1 |  |
| 930 | COc1cc(F)ccc1Nc1ncnc2sc3c(c12)CCN(S(=O)(=O)c1ccc(F)cc1F)C3 |  |
| 930 | COc1cc(F)ccc1Nc1ncnc2sc3c(c12)CCN(C)C3 |  |
| 1260 | O=[N+]([O-])c1ccccc1S(=O)(=O)N1CCc2c(sc3ncnc(Nc4ccc(Cl)cc4F)c23)C1 |  |
| 1540 | Clc1ccc(Nc2ncnc3sc4c(c23)CCN(Cc2ccccc2)C4)cc1 |  |
| 1100 | Fc1ccc(Nc2ncnc3sc4c(c23)CCN(Cc2ccccc2)C4)c(F)c1 |  |
| 1120 | Fc1ccc(Nc2ncnc3sc4c(c23)CCN(Cc2ccccc2)C4)c(Br)c1 |  |
| 1310 | Fc1cc(Cl)ccc1Nc1ncnc2sc3c(c12)CCN(Cc1ccccc1)C3 |  |
| 1340 | COc1cc(F)ccc1Nc1ncnc2sc3c(c12)CCN(C(=O)OC(C)(C)C)C3 |  |
| 1460 | O=S(=O)(c1cccs1)N1CCc2c(sc3ncnc(Nc4ccc(F)cc4F)c23)C1 |  |
| 1360 | O=S(=O)(c1cccs1)N1CCc2c(sc3ncnc(Nc4ccc(Cl)cc4F)c23)C1 |  |
| 1380 | O=S(=O)(c1cccs1)N1CCc2c(sc3ncnc(Nc4cccc(Cl)c4)c23)C1 |  |
| 1410 | COc1ccc(S(=O)(=O)N2CCc3c(sc4ncnc(Nc5cccc(C)c5)c34)C2)cc1 |  |
